# High-throughput results (PubChem)
# Most compounds without a hit are left out; they make up all but 1.8% or so of the library.
# Rev-erbA mod: modulates human Rev-erb alpha binding to DNA. P20393. hit rate 0.79% among 370,000. Rev-erbα–FITC-DNA binding, fluorescence polarization, 90 min. activity, % at 10 µM;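 active means activity above about 14%, limit read from the data; passing the limit was not always enough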
# NR2E3 ag-1: NR2E3 (human) agonism | inhibition of corepressor binding, % at 4.78 µM | AID 2300 | hit rate 0.12% among 320,000 | Q9Y5X4 | GST-NR2E3/biotin-RetCOR TR-FRET, 1536-well;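 active means percent inhibition above the cutoff of mean plus 3 SD of all tested compounds, set per screening campaign, cut at about 20% in these data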
# Target sequence (Q9Y5X4 whole entry, looked up): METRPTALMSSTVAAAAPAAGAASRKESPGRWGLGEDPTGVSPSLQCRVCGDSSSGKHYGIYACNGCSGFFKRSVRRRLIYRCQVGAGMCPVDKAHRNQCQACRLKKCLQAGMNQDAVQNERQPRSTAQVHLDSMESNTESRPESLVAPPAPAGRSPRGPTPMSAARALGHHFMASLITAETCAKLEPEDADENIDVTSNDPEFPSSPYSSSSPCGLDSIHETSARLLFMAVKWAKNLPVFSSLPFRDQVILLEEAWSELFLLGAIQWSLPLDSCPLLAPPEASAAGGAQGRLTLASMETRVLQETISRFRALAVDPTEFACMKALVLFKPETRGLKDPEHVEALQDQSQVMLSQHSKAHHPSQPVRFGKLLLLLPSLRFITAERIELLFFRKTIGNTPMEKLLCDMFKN
#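 system = GST-tagged NR2E3 plus biotinylated RetCOR corepressor | input = 1.35 nM GST-NR2E3 | also added = 7 nM biotin-RetCOR | schedule = 5 h incubation at 4 °C | measured by = TR-FRET with europium anti-GST and streptavidin-D2, 340 nm excitation | read-out = percent loss of FRET ratio relative to control wells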
# GalR3 antagonist: blocks the human galanin receptor 3 | O60755 | HEK293 GalR3-CNG cAMP membrane potential fluorescence; galR3 body fused to GalR1 C-terminus | AID 651719 | inhibition, % at 3 µM | hit rate 0.44% among 360,000;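 active means inhibition above the screen-wide average plus 3 SD, cut at about 13% in these data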;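 further: forskolin and galanin both at EC90 stimulate the cells; cAMP rise reported by CNG channel membrane potential dye signal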
# Target sequence (O60755 1-299 limits assumed): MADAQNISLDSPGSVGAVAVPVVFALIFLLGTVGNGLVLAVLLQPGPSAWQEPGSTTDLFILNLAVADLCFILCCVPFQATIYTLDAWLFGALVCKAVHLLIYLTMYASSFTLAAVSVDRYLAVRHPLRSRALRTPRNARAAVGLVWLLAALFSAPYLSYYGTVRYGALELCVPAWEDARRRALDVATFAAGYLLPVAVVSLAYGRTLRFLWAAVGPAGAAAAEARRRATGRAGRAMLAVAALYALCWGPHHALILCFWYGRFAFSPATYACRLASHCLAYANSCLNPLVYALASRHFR
# NR2E3 ag-2: human photoreceptor-specific nuclear receptor agonism; hit rate 0.35% among 360,000; AID 602229; inhibition of corepressor binding, % at 3.98 µM; CHO-S Gal4-NCOR/VP16-NR2E3 two-hybrid, luciferase;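 active means inhibition above the mean of all tested compounds plus 3 SD, cut at about 70% in these data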;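 further: higher means lower luciferase signal from less NR2E3 corepressor binding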
# PG9 Ab binder: binds the HIV-1 gp120 antibody PG9; TR-FRET gp120-PG9 antibody binding; inhibition, % at 6.7 µM; hit rate 0.43% among 360,000; AID 624416; in the data active means inhibition above about 8.5%
# PG9 binder conf: confirmation of small molecules binding HIV-1 gp120 antibody PG9; shares compounds with PG9 Ab binder; TR-FRET PG9 antibody binding, biochemical; inhibition, % at 6.7 µM; hit rate 90% among 1,500; in the data active means inhibition above about 9%
# PGV04 counter: counter-screen for PG9 binders: binding control antibody PGV04 | inhibition, % at 6.7 µM | TR-FRET PGV04 antibody-gp120 binding, biochemical | shares compounds with PG9 Ab binder | hit rate 95% among 1,500 | AID 651604; in the data active means inhibition above about 9.5%
# PG9 bind DR: small molecules binding HIV-1 gp120 antibody PG9; shares compounds with PG9 Ab binder; TR-FRET PG9 antibody-gp120 binding inhibition; IC50, µM; 95 tested, under 10 active; AID 651848; in the data active means IC50 below about 10 µM
# PGV04 binding DR: binds control antibody PGV04 in PG9 counter-screen; shares compounds with PG9 Ab binder; TR-FRET binding to control antibody PGV04; IC50, µM; hit rate 20% among 95; AID 651937
# PG126 DR counter: PG126 binding, dose response counter-screen; shares compounds with PG9 Ab binder; TR-FRET binding to antibody PG126, counterscreen; IC50, µM; hit rate 20% among 95; AID 651939
# NR1D1 mod conf: confirmation of modulators of human Rev-erb alpha DNA binding | shares compounds with Rev-erbA mod | Rev-erb alpha FITC-DNA binding, fluorescence polarization, 90 min | activation, % at 25 µM | hit rate 61% among 3,000 | AID 1259319;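 active means activation at or above a set limit, or at least 3 SD above the negative control mean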
# RORg counter: counter-screen for Rev-erb alpha modulators: RORgamma DNA binding; shares compounds with Rev-erbA mod; purified RORgamma protein-FITC-DNA binding, fluorescence polarization; IC50, µM; hit rate 8% among 910;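 active means Compounds whose fitted half-maximal concentration for disrupting protein-DNA binding is below 10 micromolar; the record names Rev-erb in its text, so the target is in doubt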
# A number is an active result; n = inactive; x = no result shown. Unless noted, no stated cut-off is given here; in the data, active means IC50 below about 9 µM; inactive means the rest.
SMILES,Rev-erbA mod,NR2E3 ag-1,GalR3 antagonist,NR2E3 ag-2,PG9 Ab binder,PG9 binder conf,PGV04 counter,NR1D1 mod conf,others
COc1ccc2oc(C(=O)Nc3nccs3)c(C)c2c1,35.6,n,n,n,12.2,21.3,46.2,n,
Cc1cc2c(s1)c1cnn(CC(=O)NCCc3ccccc3)c(=O)c1n2C,307.0,n,n,x,36.6,48.7,49.6,351.8,
COc1ccc(OCCSc2nc3ccccc3c(=O)[nH]2)cc1,29.2,n,n,n,58.3,53.4,65.5,21.3,
Cc1cc(C)c2nc(SCC(=O)Nc3cc(C)on3)c(C#N)cc2c1,103.5,n,n,n,28.4,51.7,75.2,67.6,RORg counter=n
O=C(CCCCCn1c(=S)[nH]c2ccc(N3CCOCC3)cc2c1=O)NCc1ccc2c(c1)OCO2,22.3,n,n,n,20.9,16.5,23.8,n,
O=C(COC(=O)c1n[nH]c2ccccc12)NC(=O)NC12CC3CC(CC(C3)C1)C2,17.1,n,n,n,17.5,21.6,31.3,31.3,
CC(=O)Nc1nonc1-c1nc2ccccc2n1CC1CC1,n,n,n,n,n,x,x,x,
O=[N+]([O-])c1ncccc1OCCOc1ccc(Cl)cc1Cl,n,x,x,x,x,x,x,x,
COC(=O)[C@]12CCCCC=C1N(Cc1ccc(OC)cc1)C(=O)[C@@H]2CC(=O)NCc1cccs1,n,x,x,x,x,x,x,x,
CCOC(=O)c1sc(NC(=O)CN(CC)CC)c(C(=O)OCC)c1C,43.1,n,n,n,17.0,n,n,n,
CCCCN1CCS(=O)(=O)N(Cc2cn(Cc3ccccc3Br)nn2)C(C(=O)OC)C1 (stereo unspecified),n,x,x,x,x,x,x,x,
CCc1cc2cc(C)ccc2nc1SCC(=O)Nc1cc(C)on1,16.8,n,n,n,14.1,11.3,31.1,25.8,
COc1ccc(C2CCC3(CCC(=O)N3CCOC(=O)NCc3ccc(Cl)cc3)CC2)cc1 (stereo unspecified),n,x,x,x,x,x,x,x,
COCC(=O)N(Cc1ccccc1)c1ccccc1C(=O)Nc1cc(OC)ccc1OC,n,x,x,x,x,x,x,x,
C[C@H]1[C@@H](OC(=O)NCc2ccc(Cl)cc2)CC[C@@]23CCCN2C(=O)CCC[C@@H]13,n,x,x,x,x,x,x,x,
CCOC(=O)c1sc(=NC(=O)c2ccc(C)cc2)n(C)c1C,20.1,n,n,n,21.5,21.8,52.5,n,
O=C(Cn1cnc2c(NCc3ccccc3)ncnc21)NCc1ccc2[nH]ccc2c1,n,x,n,n,33,16,29,x,
COc1ccccc1NS(=O)(=O)c1cccc(NC(=O)c2[nH]c(C)c(C(C)=O)c2C)c1,n,n,n,n,12,21,19,x,PG9 bind DR=n;PGV04 binding DR=n;PG126 DR counter=n
COc1ccc(NC(=O)NNC(=O)COc2ccc3cc(Br)ccc3c2)cc1OC,77,n,n,n,18,29,39,65,RORg counter=n
CC(C(=O)O)c1ccc2c(c1)CC(=O)c1ccccc1S2 (stereo unspecified),n,x,x,x,x,x,x,x,
Cc1ccc(OCC(=O)N2CCN(c3nnc(-c4ccc(C)cc4)c4ccccc34)CC2)cc1,n,n,n,n,n,x,x,x,
Cc1ccc2oc(=O)c3cnn(CC(=O)N4CCCc5ccccc54)c3c2c1,50.6,n,x,n,14.7,34.9,50.5,44.0,
COC(=O)[C@]12C[C@H](CC(=O)NCCC(C)C)C(=O)N(Cc3ccco3)C1=C[C@H](C(C)C)O[C@@H]2C1CC1,n,x,x,x,x,x,x,x,
NC(=O)c1nsc(C(=O)N(c2ccccc2)C(C(=O)NCc2ccc(F)cc2)c2ccc(O)cc2)c1N (stereo unspecified),20.4,n,n,n,9.9,n,9.8,n,
COC(=O)[C@H](C(C)C)N(Cc1cn(Cc2ccccc2)nn1)S(=O)(=O)c1ccccc1Br,n,x,x,x,x,x,x,x,
SMILES,Rev-erbA mod,NR2E3 ag-1,GalR3 antagonist,NR2E3 ag-2,PG9 Ab binder,PG9 binder conf,PGV04 counter,NR1D1 mod conf,others
CC1(C)C=C2C(N(CC3CC3)C(=N)N2C(=O)OCc2ccccc2)n2c(=O)n(-c3ccccc3)c(=O)n21 (stereo unspecified),n,x,x,x,x,x,x,x,
CC(C)C[C@@H]1COc2cc(Br)ccc2S(=O)(=O)N1Cc1cn(Cc2ccc(C(F)(F)F)cc2)nn1,n,x,x,x,x,x,x,x,
CC(C)CNC(=O)OCc1cn(Cc2cccc(Cl)c2)nn1,n,x,x,x,x,x,x,x,
COc1ccc(CNC(=O)CCCn2c(=S)[nH]c3cc4c(cc3c2=O)OCO4)cc1,56.4,n,n,n,25.9,17.0,20.8,35.9,RORg counter=n
CCCN(CCC)S(=O)(=O)c1ccc(C(=O)OCCN2C(=O)c3cccc4c(N5CCOCC5)ccc(c34)C2=O)cc1,x,n,x,n,x,x,x,x,
COc1ccc(Br)cc1-c1nc2c(c(=O)[nH]c(=O)n2Cc2ccccc2)n1C,92.2,n,n,n,45.1,68.9,19.8,51.9,PG9 bind DR=9.53;PGV04 binding DR=5.15;PG126 DR counter=5.7;RORg counter=n
CCOc1ccc(OCC)c(NC(=O)c2[nH]c(C)c(C(C)=O)c2C)c1,59,n,n,n,16,11,n,52,PG9 bind DR=n;PGV04 binding DR=3.6;PG126 DR counter=3.9;RORg counter=n
COc1ccc2c(CCN3C(=O)c4ccccc4C3=O)c(-c3c(CCN4C(=O)c5ccccc5C4=O)c4ccccc4n3C(=O)OC(C)(C)C)[nH]c2c1,n,x,x,x,x,x,x,x,
O=C(COc1ncnc2ccc(Br)cc12)NCc1ccc2c(c1)OCO2,57.8,n,n,n,40.5,40.0,59.4,50.5,RORg counter=n
Cc1ccc2c(c1)C1CS(=O)(=O)N(C3CCCC3)CN1C2 (stereo unspecified),n,x,x,x,x,x,x,x,
CCOC(=O)c1c(NC(=O)C2c3ccccc3Oc3ccccc32)sc(C(N)=O)c1C,40.5,n,n,n,33.4,28.3,41.2,26.1,
CCOC(=O)c1ccc(NC(=O)CSc2nnc(-c3cc(-c4ccccc4)n[nH]3)n2N)cc1,n,x,x,x,x,x,x,x,
CCOC(=O)[C@@]12CCC3=C1N(CCC3)C(=O)[C@H](CC(=O)NCc1cccc(C(F)(F)F)c1)C2,n,x,x,x,x,x,x,x,
O=C(Cn1cnc2c(oc3nc4c(cc32)CCCC4)c1=O)Nc1cccc(Cl)c1,57.1,n,n,n,9.1,25.6,25.0,n,PG9 bind DR=n;PGV04 binding DR=n;PG126 DR counter=n
Cc1cccc2cc(C#N)c(SCC(=O)NCc3cccs3)nc12,86.6,n,n,n,42.5,49.7,74.8,60.8,RORg counter=n
COC(=O)c1c(NC(=O)c2ccn(C)n2)sc2c1CCC2,20.0,n,n,n,9.0,n,12.5,n,
CCOC(=O)[C@]12CCCCC/C=C\1N(CCc1ccc(Cl)cc1)C(=O)[C@H]2CC(=O)NCCC(C)C,n,x,x,x,x,x,x,x,
Cc1cc(NC(=O)COc2ccc3oc4ccccc4c3c2)no1,35.9,n,n,n,22.6,22.7,31.9,25.8,
